One molecule from ChEMBL document CHEMBL2401654, “Synthesis, characterization, and biological assessment of the four stereoisomers of the H(3) receptor antagonist 5-fluoro-2-methyl-N-[2-methyl-4-(2-methyl[1,3']bipyrrolidinyl-1'-yl)phenyl]benzamide” (Bioorg Med Chem Lett, 2013) can be followed below.

A short description of data set [1]: Half life in C57BL/6 mouse brain at 2 mg/kg, iv. Also noted: dose 2 mg/kg, route intravenous. Type of data set: ADME, organism-based. The method in brief:
(§1)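 Male C57BL/6 mice received a single intravenous dose of 2 mg/kg, formulated at 1 mg/mL in 50% 1-methyl-2-pyrrolidinone in saline. Plasma and brain concentrations were followed to derive PK parameters. Brain to plasma ratio was calculated from AUC.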

Data set [2] can be described thus: AUC (0 to infinity) in C57BL/6 mouse brain at 10 mg/kg, po. Format: ADME, organism-based. The arrangement: time infinity, dose 10 mg/kg, route oral. The method, boiled down: (§2)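 Male C57BL/6 mice were dosed orally at 10 mg/kg, formulated at 1 mg/mL in 5% DMSO/0.5% MC/0.2% tween 80. Plasma and brain were sampled for PK parameters. Brain to plasma ratio was based on AUC0-24.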

A short description of data set [3]: Half life in C57BL/6 mouse plasma at 2 mg/kg, iv. Also noted: dose 2 mg/kg, route intravenous. Format: ADME, organism-based. The method, boiled down:
as §1

A short description of data set [4]: AUC (0 to infinity) in C57BL/6 mouse plasma at 10 mg/kg, po. Type of data set: ADME, organism-based. The arrangement: time infinity, dose 10 mg/kg, route oral. The method in brief: as §2
Data set [5] is described as follows: AUC (0 to infinity) in C57BL/6 mouse brain at 2 mg/kg, iv. Format: ADME, organism-based. The arrangement: time infinity, dose 2 mg/kg, route intravenous. The method in brief: as §1
Data set [6] is described as follows: AUC (0 to infinity) in C57BL/6 mouse plasma at 2 mg/kg, iv. Type of data set: ADME, organism-based. Also noted: time infinity, dose 2 mg/kg, route intravenous. The method, boiled down:
as §1

Data set [7] can be described thus: Tmax in C57BL/6 mouse brain at 10 mg/kg, po. Type of data set: ADME, organism-based. Also noted: dose 10 mg/kg, route oral. The method in brief:
as §2

The nature of data set [8]: Tmax in C57BL/6 mouse plasma at 10 mg/kg, po. Format: ADME, organism-based. The arrangement: dose 10 mg/kg, route oral. The method, boiled down:
as §2

Data set [9] is described as follows: Tmax in C57BL/6 mouse brain at 2 mg/kg, iv. Type of data set: ADME, organism-based. Also noted: dose 2 mg/kg, route intravenous. The method, boiled down: as §1
Data set [10] can be described thus: Tmax in C57BL/6 mouse plasma at 2 mg/kg, iv. Type of data set: ADME, organism-based. The arrangement: dose 2 mg/kg, route intravenous. The method in brief: as §1
Data set [11] in a line: Cmax in C57BL/6 mouse plasma at 10 mg/kg, po. Type of data set: ADME, organism-based. Also noted: dose 10 mg/kg, route oral. The method in brief:
as §2

Data set [12] can be described thus: Cmax in C57BL/6 mouse brain at 10 mg/kg, po. Type of data set: ADME, organism-based. The arrangement: dose 10 mg/kg, route oral. The method in brief:
as §2

A short description of data set [13]: Cmax in C57BL/6 mouse plasma at 2 mg/kg, iv. Format: ADME, organism-based. The arrangement: dose 2 mg/kg, route intravenous. The method, boiled down:
as §1

Data set [14] is described as follows: Cmax in C57BL/6 mouse brain at 2 mg/kg, iv. Type of data set: ADME, organism-based. Also noted: dose 2 mg/kg, route intravenous. The method, boiled down:
as §1

Data set [15] in a line: Drug metabolism in rat liver microsomes at 5 uM after 20 mins. The following applies: read-out: Drug metabolism. Type of data set: ADME, Microsome. The method, boiled down: (§3)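 Substrate at 5 µM incubated at 37 °C for 20 min with in-house liver microsome preparations (human, mouse or rat). Reported as the percentage of parent compound metabolized.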
On the technique in general: Liver microsomes are a subcellular fraction often used to study metabolism.

The nature of data set [16]: Drug metabolism in human liver microsomes at 5 uM after 20 mins. Type of data set: ADME, Microsome. The settings on record: read-out: Drug metabolism. The method, boiled down:
as §3

Data set [17] in a line: Drug metabolism in mouse liver microsomes at 5 uM after 20 mins. Type of data set: ADME, Microsome. The following applies: read-out: Drug metabolism. The method in brief: as §3
Data set [18] has as its target Histamine H3 receptor (Rattus norvegicus, UniProt Q9QYN8). The experiment in a line: Displacement of [3H]N-alpha-methylhistamine from recombinant rat histamine H3 receptor transfected in CHO cell membranes after 1 hr by scintillation counting analysis. Also noted: species or system Membrane. The method in brief: (§4)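 Radioligand displacement of [3H]N-α-methylhistamine using membranes from CHO cells stably transfected with recombinant human or rat H3 receptor. Ki is presented as a range of multiple experiments (n ≥ 3).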
Background: Displacement assays read how much labelled ligand stays bound in the presence of the test substance.

In data set [19] the target is Histamine H3 receptor (Homo sapiens, UniProt Q9Y5N1). The experiment in a line: Displacement of [3H]N-alpha-methylhistamine from recombinant human histamine H3 receptor transfected in CHO cell membranes after 1 hr by scintillation counting analysis. The method in brief:
as §4

Data set [20] can be described thus: Partition coefficient, log P of the compound. Type of data set: physicochemical. The settings on record: octanol/water.
The nature of data set [21]: Distribution coefficient, log D of the compound. Format: physicochemical. The settings on record: octanol/water.
The target in data set [22] is Histamine receptor H3 (Macaca mulatta, UniProt Q865E1). The experiment in a line: Displacement of [3H]N-alpha-methylhistamine from recombinant rhesus monkey histamine H3 receptor transfected in CHO cell membranes after 1 hr by scintillation counting analysis.
Histamine receptor H3, sequence (Q865E1 whole entry): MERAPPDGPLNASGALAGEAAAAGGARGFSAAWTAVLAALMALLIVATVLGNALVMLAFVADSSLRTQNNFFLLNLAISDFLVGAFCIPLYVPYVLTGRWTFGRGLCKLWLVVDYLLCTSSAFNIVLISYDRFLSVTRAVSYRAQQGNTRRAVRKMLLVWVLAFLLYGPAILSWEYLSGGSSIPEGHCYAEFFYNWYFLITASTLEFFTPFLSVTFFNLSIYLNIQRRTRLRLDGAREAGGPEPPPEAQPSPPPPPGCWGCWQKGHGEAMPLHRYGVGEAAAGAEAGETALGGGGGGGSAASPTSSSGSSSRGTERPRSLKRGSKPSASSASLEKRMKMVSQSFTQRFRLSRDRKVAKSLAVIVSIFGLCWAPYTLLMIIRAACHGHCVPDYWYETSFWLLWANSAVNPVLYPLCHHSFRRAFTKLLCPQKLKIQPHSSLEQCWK
Data set [23] can be described thus: Solubility of the compound in PBS buffer at pH 7.4. Type of data set: physicochemical. The method in brief: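 Solubility measured in PBS at pH 7.4.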
Data set [24] deals with Mus musculus. Kind of data set: Toxicity in mouse assessed as appearance of abnormal clinical signs at 3 to 30 mg/kg, po after 1 week. Format: organism-based. Also noted: dose 3-30 mg/kg, route oral. The following applies: in vivo, 168 h. The method in brief:
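Behavioral safety study in mice given single oral doses of 3, 10 and 30 mg/kg. Tremors, tail pinch response, body temperature, pupil size and body weight were scored at 2 and 6 h post dose. Clinical signs were observed over one week after dosing.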

In brackets after ≈: the same amount, converted by molar mass.

Histamine H3 receptor (Homo sapiens, UniProt Q9Y5N1), sequence (Q9Y5N1 whole entry): as the sequence (Q865E1 whole entry) above, with N148D, G240A, A282V, T289A, A290T, A300V, Q442H counted along it
Histamine H3 receptor (Rattus norvegicus, UniProt Q9QYN8), sequence (Q9QYN8 whole entry): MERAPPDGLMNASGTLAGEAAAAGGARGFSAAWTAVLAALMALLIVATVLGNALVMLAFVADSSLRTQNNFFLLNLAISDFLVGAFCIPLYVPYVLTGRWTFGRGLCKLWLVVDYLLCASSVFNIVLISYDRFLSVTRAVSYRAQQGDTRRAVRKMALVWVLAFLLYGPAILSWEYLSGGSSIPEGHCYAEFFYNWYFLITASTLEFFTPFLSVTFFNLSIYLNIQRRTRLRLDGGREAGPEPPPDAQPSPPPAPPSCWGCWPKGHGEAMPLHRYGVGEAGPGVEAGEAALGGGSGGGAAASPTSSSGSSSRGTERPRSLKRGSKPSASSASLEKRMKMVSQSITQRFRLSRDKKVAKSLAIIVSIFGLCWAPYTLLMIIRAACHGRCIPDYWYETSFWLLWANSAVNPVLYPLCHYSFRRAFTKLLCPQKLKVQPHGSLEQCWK

The term half-life denotes the time needed for the level to fall by half in the phase considered. By AUC(0-inf) is commonly meant total exposure, with the tail of the curve extrapolated. One may read the Tmax as the time at which the peak concentration occurs. Usually Cmax stands for the highest concentration seen after dosing. Broadly, the Ki is the dissociation constant of the complex between target and ligand, obtained from inhibition or displacement. The logP is the decadic logarithm of the partition coefficient of the neutral form, usually between octanol and water. The term logD denotes lipophilicity at a set pH, counting ionised and neutral species. Usually solubility stands for how much of the substance goes into solution per volume. `Cc1cc(N2CC[C@H](N3CCC[C@@H]3C)C2)ccc1NC(=O)c1cc(F)ccc1C`: the half-life in data set [1] was 96 min; in data set [3] it was 156 min. The area under the curve AUC(0-inf) in [2] is 18000 ng·h/mL; in data set [4] it was 4000 ng·h/mL; in data set [5], 2600 ng·h/mL; in data set [6], 560 ng·h/mL. Besides, the time of peak concentration (Tmax) in data set [7] is 1 h; in [8] it was 10.2 min; in [9], 4.98 min; in [10], 4.98 min. The peak concentration (Cmax) in [11] came to 1310 ng/mL; in data set [12], 4290 ng/mL; in data set [13], 2000 ng/mL; in [14], 4820 ng/mL. For the same molecule, the metabolised at 20 min, 5 µM in data set [15] was found to be 20%; in data set [16], 3%; in [17], 19%. Moreover, the Ki was found to be 3 nM in data set [18], 3.4 nM in data set [19] and 2.5 nM in [22]. The logP in data set [20] was 3.55. This molecule came in with a logD in [21] of 2.09. In data set [23], this molecule displayed a solubility of 293 µg/mL (≈ 742 µM). In data set [24], the Activity result is reported as “Non-toxic”.
